{"data": "Published values pooled from the literature", "target": "LIM domain kinase 1 (LIMK1, Homo sapiens, UniProt P53667)", "note": "Compare with care: the assays were run in different laboratories."}
{"SMILES": "C[C@@H]1CCN(c2nccc(-c3cnn4ncccc34)n2)C1", "test": "binding", "conditions": "1 µM", "remaining binding [%]": 100}
{"SMILES": "Cc1cnc(Nc2ccc(C(=O)N3CCC(N4CCCC4)CC3)cc2)nc1-c1cc2ccccc2s1", "test": "binding, competition with immobilised ligand", "conditions": "1 µM", "remaining binding [%]": 55}
{"SMILES": "O=C(Nc1c[nH]nc1C(=O)NC1CCNCC1)c1cc(F)cc(F)c1", "test": "binding, competition with immobilised ligand", "conditions": "1 µM", "remaining binding [%]": 97}
{"SMILES": "COc1ccnn2ncc(-c3ccnc(N(C)C)n3)c12", "test": "binding", "conditions": "1 µM", "remaining binding [%]": 100}
{"SMILES": "COc1cnc(Nc2cccc(S(N)(=O)=O)c2)nc1N1CCN(c2ccccc2)C(=O)C1", "test": "binding, competition with immobilised ligand", "conditions": "1 µM", "remaining binding [%]": 100}
{"SMILES": "O=C(NCCCN1CCOCC1)c1ccc(Nc2nccc(-c3cc4ccccc4s3)n2)cc1", "test": "binding, competition with immobilised ligand", "conditions": "1 µM", "remaining binding [%]": 53}
{"SMILES": "CCC(=N\\O)/C(C)=C/c1ccc(F)cc1", "test": "cell-free assay, competition with immobilised ligand", "conditions": "1 µM", "remaining binding [%]": 78}
{"SMILES": "CCN1CCN(Cc2ccc(C(=O)Nc3ccc(C)c(Oc4ccc5c(c4)CC(=O)N5)c3)cc2C(F)(F)F)CC1", "test": "binding, competition with immobilised ligand", "conditions": "1 µM", "remaining binding [%]": 100}
{"SMILES": "COc1cc(-c2cn(C3CCc4c(F)cccc4N(CC(F)(F)F)C3=O)nn2)ccc1-n1cnc(C)c1 (stereo not drawn)", "test": "cell-free assay, competition with immobilised ligand", "conditions": "1 µM", "remaining binding [%]": 100}
{"SMILES": "Cc1cnn2ncc(-c3ccnc(N(C)C)n3)c2c1", "test": "binding", "conditions": "1 µM", "remaining binding [%]": 100}
{"SMILES": "c1cncc(-c2cccc(Nc3nccc(NC4CCCCC4)n3)c2)c1", "test": "binding, competition with immobilised ligand", "conditions": "10 µM", "remaining binding [%]": 56}
{"SMILES": "Cc1c(NC(=O)c2cc(C(N)=O)nc3cc(F)ccc23)c(C(F)(F)F)nn1Cc1ccc(C#N)cc1", "test": "cell-free assay, competition with immobilised ligand", "conditions": "1 µM", "remaining binding [%]": 78}
{"SMILES": "O=C(NCCCN1CCOCC1)c1ccc(Nc2ncc(Cl)c(-c3ccc(Cl)s3)n2)cc1", "test": "binding, competition with immobilised ligand", "conditions": "1 µM", "remaining binding [%]": 83}
{"SMILES": "Cc1cc(NC(=O)c2cccc(S(F)(F)(F)(F)F)c2)cc(-n2ccn3nc(-c4cccnc4)cc23)c1", "test": "cell-free assay, competition with immobilised ligand", "conditions": "1 µM", "remaining binding [%]": 100}
{"SMILES": "N[C@@H]1CCN(c2nccc(-c3cnn4ncccc34)n2)C1", "test": "binding", "conditions": "1 µM", "remaining binding [%]": 73}
{"SMILES": "C[C@@H](c1ccc(-n2cnc3c(N)ncnc32)cc1)N1CCc2nn(C)c(Cc3ccccc3)c2C1=O", "test": "binding, competition with immobilised ligand", "conditions": "0.1 µM", "remaining binding [%]": 65}
{"SMILES": "FC(F)(F)Oc1cccc(-c2cnc3ccc(-c4ccncc4)nn23)c1", "test": "cell-free assay, competition with immobilised ligand", "conditions": "5 µM", "remaining binding [%]": 81}
{"SMILES": "CCCCN(CCCC)C(=O)CN1C[C@@H](c2cc(OC)c3c(c2)OCO3)[C@H](C(=O)O)[C@H]1CC(C)(C)CCC", "test": "cell-free assay, competition with immobilised ligand", "conditions": "1 µM", "remaining binding [%]": 99}
{"SMILES": "CN(CCCC(F)(F)F)c1nccc(-c2cnn3ncccc23)n1", "test": "binding", "conditions": "1 µM", "remaining binding [%]": 86}
{"SMILES": "N#CC1(c2ccccn2)CCN(Cc2cc(C(=O)N3CCCC3)c(=O)n3ccccc23)CC1", "test": "cell-free assay, competition with immobilised ligand", "conditions": "1 µM", "remaining binding [%]": 98}
{"SMILES": "CNC(=O)[C@@H]1CC[C@@H](n2c(-c3ccc4cnccc4c3)nc3ccc(C(=O)NCc4cccc(C(N)=O)c4)cc32)C1", "test": "binding, competition with immobilised ligand", "conditions": "1 µM", "remaining binding [%]": 100}
